Screening results deposited in PubChem by Broad Institute.
An excerpt weighted towards active compounds, which were near 5.8% of everything screened.
T cruzi growth-1: T. cruzi intracellular proliferation inhibitors, primary screen, cell-based, beta-gal Tulahuen parasites, NIH3T3 host, luminescence | T. cruzi beta-gal in NIH3T3, GalScreen luminescence, 90 h | inhibition, % at 8.34 µM | 5.9% of 77,000 active | AID 624255, 2012;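 active = mean inhibition above about 93%, with at least 55% of replicates each passing it, limit read from the data, passing the limit was not always enough; inconclusive = only one of those two conditions holds; inactive = neither condition holds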
Pf Dd2 inh: P. falciparum Dd2 growth inhibitors, primary screen, SYBR Green fluorescence, single dose replicates; 72 h; active compounds read low; activity change, % at 10 µM; 2.3% of 94,000 active; AID 1159554, 2015; in the data active = activity change below about -80%; inconclusive = no clear call, values can overlap the other calls
GASC1 inh: inhibitors of GASC-1 (KDM4C) histone demethylase, primary screen, biochemical, single concentration HTS; GST-KDM4C 2-372, H3K9me3 peptide, LANCE TR-FRET; AID 720574, 2013; inhibition, % at 12.5 µM; 0.15% of 96,000 active;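 active = mean replicate inhibition above about 25%, with at least 55% of replicates also reaching it, limit read from the data, passing the limit was not always enough; inconclusive = only one of those two conditions met; inactive = neither condition met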
Target sequence (Q9H3R0 2-372 limits assumed): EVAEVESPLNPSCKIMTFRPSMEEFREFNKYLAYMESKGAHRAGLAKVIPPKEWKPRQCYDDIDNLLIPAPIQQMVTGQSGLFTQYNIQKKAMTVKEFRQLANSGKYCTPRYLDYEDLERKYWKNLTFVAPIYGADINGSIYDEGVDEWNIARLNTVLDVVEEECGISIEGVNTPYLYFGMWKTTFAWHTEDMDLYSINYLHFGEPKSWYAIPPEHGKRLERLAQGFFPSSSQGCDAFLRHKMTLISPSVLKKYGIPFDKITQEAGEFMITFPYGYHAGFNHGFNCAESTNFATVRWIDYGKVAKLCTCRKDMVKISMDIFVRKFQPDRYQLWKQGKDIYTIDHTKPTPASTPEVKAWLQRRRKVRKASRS
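System: N-terminal GST-fused human GASC-1 (KDM4C) fragment, residues 2-372 / Amount: 10 nM GST-KDM4C in enzyme reaction / Also added: H3K9me3 peptide with Fe(II)/2OG / Times: 30 min demethylation and 1 h detection at room temperature / Signal: LANCE TR-FRET / Read-out basis: Fall in 671/618 emission ratio as inhibition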
IDH1 mut inh: inhibitors of IDH1 R132H reductase, primary screen, biochemical, plate reader, single point; inhibition, % at 10 µM; AID 624101, 2012; diaphorase/resazurin fluorescence, 60 min; Isocitrate dehydrogenase [NADP] cytoplasmic (Homo sapiens), O75874; 0.18% of 70,000 active; in the data active = inhibition above about 34%; inconclusive = no clear call, values can overlap the other calls; inactive = below about 11%;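 note: 0% = DMSO and 100% = no enzyme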
Target sequence (O75874 whole entry R132H): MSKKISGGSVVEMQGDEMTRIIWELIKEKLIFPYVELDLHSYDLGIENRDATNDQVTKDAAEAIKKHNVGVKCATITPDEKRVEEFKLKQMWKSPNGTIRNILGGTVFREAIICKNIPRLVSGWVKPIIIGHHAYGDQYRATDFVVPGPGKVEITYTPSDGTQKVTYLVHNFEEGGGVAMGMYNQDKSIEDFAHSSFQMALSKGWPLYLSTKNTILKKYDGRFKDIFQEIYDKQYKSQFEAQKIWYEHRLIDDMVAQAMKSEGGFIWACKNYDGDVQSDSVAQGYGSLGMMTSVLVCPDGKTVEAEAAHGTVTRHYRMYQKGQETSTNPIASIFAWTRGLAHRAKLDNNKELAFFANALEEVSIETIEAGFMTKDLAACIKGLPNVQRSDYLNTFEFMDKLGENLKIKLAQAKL
T cruzi growth-2: T. cruzi intracellular proliferation inhibitors, confirmation, cell-based, NIH3T3 host, beta-gal parasite, luminescence, cherry-pick | inhibition, % at 8.35 µM | 72% of 5,600 active | shares compounds with T cruzi growth-1 | T. cruzi beta-gal in NIH3T3, GalScreen luminescence, 90 h | AID 651739, 2012;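 active = mean replicate inhibition above about 95% and at least 55% of replicates individually reaching it, limit read from the data; inconclusive = only one of the two criteria is met; inactive = neither criterion is met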
T cruzi growth-3: inhibitors of intracellular T. cruzi replication, confirmation, NIH3T3 host cells, beta-gal parasites, cherry-pick, set 2 | shares compounds with T cruzi growth-1 | T. cruzi beta-gal in NIH3T3, GalScreen luminescence, 90 h | inhibition, % at 2.09 µM | 21% of 5,600 active | AID 651740, 2012;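 active = mean inhibition above about 95%, with at least 55% of replicates also reaching it, limit read from the data; inconclusive = meets just one of the two conditions; inactive = meets neither condition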;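 note: plate controls were neutral control median for no effect and positive control median for full effect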
3T3 cytotox: cytotoxicity in mouse NIH/3T3 fibroblasts, confirmation, cytotoxicity control for T. cruzi proliferation inhibitor project, cell-based, cherry-pick, single point. cytotoxicity (signal decrease), % at 8.35 µM. 14% of 5,600 active. AID 651742, 2012. shares compounds with T cruzi growth-1. NIH/3T3 viability, CellTiter-Glo ATP luminescence, 90 h;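 active = mean signal decrease across replicates above about 35% based on untreated-well scatter, with enough replicates individually passing, limit read from the data; inconclusive = no rule stated though some were filed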;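 note: 0% = median of neutral control wells and 100% = median of positive control wells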
NIH3T3 tox 2: NIH/3T3 fibroblast cytotoxicity, confirmation, cytotoxicity control, cell-based, cherry-pick, single point, set 2; shares compounds with T cruzi growth-1; NIH/3T3 viability, CellTiter-Glo ATP luminescence, 90 h; inhibition, % at 24.9 µM; 56% of 5,600 active; AID 651744, 2012;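 active = mean loss of cell viability signal at or above a set limit, and enough replicates individually reaching it; inconclusive = meets only the mean limit or only the replicate share; inactive = meets neither condition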;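 note: 0% = median of neutral control wells and 100% = median of positive control wells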
Numbers without * were called inactive; ? = inconclusive; / = no result given.

SMILES	T cruzi growth-1	Pf Dd2 inh	GASC1 inh	IDH1 mut inh	T cruzi growth-2	T cruzi growth-3	3T3 cytotox	NIH3T3 tox 2
O=C(Nc1ccccc1)N1CCCCN2[C@H](C1)[C@H](c1ccc(-c3ccccc3F)cc1)[C@@H]2CO	112.8*	16.9	-0.9	/	108.1*	60.1	13.9	?
C[C@@H]1CN([C@H](C)CO)S(=O)(=O)c2ccc(C#Cc3ccncc3)cc2O[C@@H]1CN(C)C(=O)Nc1ccc2c(c1)OCO2	25.0	-52.2	3.9	/	/	/	/	/
C[C@@H]1CN([C@@H](C)CO)C(=O)c2cc(-c3ccccc3)cnc2O[C@@H]1CN(C)Cc1ccc(C(=O)O)cc1	-25.7	12.3	-1.3	0.0	/	/	/	/
COc1ccc2c3c([nH]c2c1)[C@@H](CO)N(C(=O)Cc1ccccc1)CC31CN(C(=O)Cc2ccccc2)C1	/	-10.9	-0.4	/	/	/	/	/
C[C@H]1CN([C@@H](C)CO)S(=O)(=O)c2ccc(-c3cccnc3)cc2O[C@H]1CN(C)CC1CCOCC1	/	-7.3	-3.1	/	/	/	/	/
O=C(CCCCCC/C=C/c1ccc2c(c1)OCO2)N1CCCCC1	/	/	/	-0.3	/	/	/	/
C[C@@H]1CN([C@H](C)CO)C(=O)CCCn2cc(nn2)CO[C@@H]1CN(C)C(=O)NC1CCCCC1	21.6	9.3	1.5	1.2	/	/	/	/
COCC(=O)N1CC[C@@H]2[C@@H](CO)N(C)c3ccc(-c4cccc(F)c4)cc3[C@@H]21	?	17.9	1.9	/	106.1*	56.2	4.2	6.3
CCC(=O)N1CC[C@@H]2[C@H]1c1cc(C#Cc3cccc(F)c3)ccc1N(C)[C@H]2CO	100.6	-47.8	0.0	/	/	/	/	/
C[C@H]1CN([C@@H](C)CO)C(=O)Cc2cc(NC(=O)Nc3ccccc3)ccc2O[C@@H]1CN(C)Cc1ccc(C(=O)O)cc1	-14.0	11.7	-1.7	-2.1	/	/	/	/
O=C(CN1CCOCC1)N[C@@H]1CC[C@@H](CCNS(=O)(=O)c2ccccc2F)O[C@H]1CO	7.4	14.5	0.2	0.1	/	/	/	/
CCCC(=O)N1CCC2(CC1)CN(Cc1nccs1)[C@@H](CO)c1[nH]c3cc(OC)ccc3c12	/	-69.1	-1.2	/	/	/	/	/
CN(C)c1ccc2c(c1)[C@@H]1C[C@H](CC(=O)O)O[C@@H](CO)[C@@H]1O2	40.2	26.7	13.9	-16.3	/	/	/	/
Cc1ccc(S(=O)(=O)Nc2cccc3c2O[C@@H](CN(C)C(=O)Nc2c(C)noc2C)[C@@H](C)CN([C@H](C)CO)C3=O)cc1	23.3	10.4	2.0	-11.7	/	/	/	/
COc1ccc(S(=O)(=O)Nc2ccc3c(c2)CC(=O)N([C@@H](C)CO)C[C@@H](C)[C@@H](CN(C)Cc2ccc4c(c2)OCO4)O3)cc1	52.2	-40.2	-0.8	0.5	/	/	/	/
COCC(=O)Nc1ccc2c(c1)[C@H]1C[C@H](CC(=O)NCc3ccccc3OC)O[C@@H](CO)[C@H]1O2	100.7*	0.2	1.2	-1.2	3.1	-0.3	-8.4	-12.0
COc1ccc2c3c(n(C)c2c1)[C@@H](CO)N(C(=O)CN(C)C)CC31CCN(Cc2nccs2)CC1	/	-21.5	-1.6	/	/	/	/	/
COc1ccc(NC(=O)N(C)C[C@H]2Oc3cc(-c4ccc(C)cc4)ccc3S(=O)(=O)N([C@H](C)CO)C[C@H]2C)cc1	102.0*	-75.0	-2.9	0.4	103.5*	71.4	1.5	-0.7
C[C@H](CO)N1C[C@H](C)[C@@H](CN(C)S(=O)(=O)c2ccccc2)OCCCC[C@H](C)Oc2ccc(NC(=O)C3CCCCC3)cc2C1=O	54.9	-53.3	0.0	/	/	/	/	/
CC(C(=O)Nc1cc(Cl)ccc1O)N1C(=O)c2ccccc2C1=O (configuration not stated)	/	/	/	-1.1	/	/	/	/
CCCN(C)C[C@@H]1Oc2ncc(-c3ccccc3OC)cc2C(=O)N([C@H](C)CO)C[C@H]1C	51.5	-59.9	0.8	-0.4	/	/	/	/
COc1cccc(NC(=O)N(C)C[C@@H]2Oc3cc(C#Cc4ccccc4)ccc3S(=O)(=O)N([C@H](C)CO)C[C@@H]2C)c1	86.4*	-90.3*	/	/	103.5*	?	31.6	21.5
C[C@H]1CN([C@@H](C)CO)S(=O)(=O)c2ccc(C#CCN(C)C)cc2O[C@H]1CN(C)C(=O)CC1CC1	?	3.2	6.7	0.4	99.5*	77.9	2.0	9.4
O=S(=O)(Cc1ccccc1)N1CCCCN2[C@H](C1)[C@@H](c1ccc(C#Cc3ccccc3)cc1)[C@@H]2CO	100.5*	-42.4	-0.6	/	104.9*	112.1*	27.4	68.3*
C[C@@H]1CCCCO[C@H](CN(C)Cc2ccc(C(F)(F)F)cc2)[C@H](C)CN([C@@H](C)CO)C(=O)c2cc(NC(=O)C3CCCCC3)ccc2O1	117.1*	-40.0	-2.9	-1.4	102.2*	110.2*	57.1*	73.3*
SMILES	T cruzi growth-1	Pf Dd2 inh	GASC1 inh	IDH1 mut inh	T cruzi growth-2	T cruzi growth-3	3T3 cytotox	NIH3T3 tox 2
CCCC[C@H](O)[C@@H]1CC(OC)=CC(=O)O1	/	/	/	0.5	/	/	/	/
CC(C)NC(=O)Nc1ccc2c(c1)C(=O)N([C@H](C)CO)C[C@H](C)[C@H](CN(C)S(=O)(=O)c1ccc(Cl)cc1)OCCCC[C@@H](C)O2	43.5	-68.3	-0.5	-0.3	/	/	/	/
CCC(=O)N1CC[C@H]2[C@@H]1c1cc(C#Cc3ccccc3OC)ccc1N(C)[C@H]2CO	98.8*	-35.3	-0.1	/	110.1*	76.5	22.4	-6.6
COc1ccc(-c2csc(NC(=O)c3cc(-c4ccc(C)o4)nc4ccccc34)c2C#N)cc1OC	/	/	/	-0.1	/	/	/	/
O=C(NCC[C@H]1CC[C@H](NS(=O)(=O)c2cccc(Cl)c2)[C@@H](CO)O1)c1cnccn1	143.8*	-2.1	-2.0	-0.2	21.1	-28.5	-16.2	18.2
C[C@@H]1CN([C@H](C)CO)C(=O)c2cc(NS(C)(=O)=O)ccc2O[C@@H](C)CCCCO[C@@H]1CN(C)C(=O)CCCN(C)C	99.5*	23.1	0.8	/	54.4	-0.2	17.7	-1.6
O=C(c1ccc(F)cc1)N1CC[C@@H]2[C@@H](CO)Nc3ccc(-c4ccccc4F)cc3[C@@H]21	109.8*	-50.8	-2.0	/	104.3*	85.4	26.6	71.1*
